This is an account of results in ChEMBL document CHEMBL1123111, “Potential inhibitors of S-adenosylmethionine-dependent methyltransferases. 8. Molecular dissections of carbocyclic 3-deazaadenosine as inhibitors of S-adenosylhomocysteine hydrolase” (1985).

Each structure is given as a SMILES string.

Test [1] deals with L929. Nature of the test: Compound was evaluated for cellular toxicity by [3H]thymidine incorporation into DNA of uninfected L-929 cells after 36h exposure. The arrangement: concentration or dose not given beside the values. Format: functional, Mus musculus. In short, it runs like this:
(§1)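 Uninfected mouse L-929 monolayers (2.5 × 10^6 cells/60-mm dish) exposed to 10 µM compound or no drug in serum-free KU-1 medium for 36 or 72 h. Then pulsed with [3H]thymidine. Cells trypsinized, precipitated in 10% TCA at 4 °C, and precipitates collected on glass-fibre filters. Filters solubilized and counted by liquid scintillation. Incorporation expressed as percent of untreated controls.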

Test [2] addresses Adenosylhomocysteinase (Bos taurus) (UniProt Q3MHL4). Nature of the test: Evaluated for the inhibition of bovine liver S-adenosyl-homocysteine hydrolase at concentration 2.0 mM.
The test system of test [3] is L929. Nature of the test: Compound was evaluated for cellular toxicity by [3H]thymidine incorporation into DNA of uninfected L-929 cells after 72 hr exposure. In kind it is functional, Mus musculus. The arrangement: concentration or dose not given beside the values. The method, boiled down: as §1
(In general: Incorporation of labelled thymidine or its analogues reports DNA synthesis.)

The test system of test [4] is L929. Nature of the test: Ability to inhibit Vaccinia virus plaque formation after 72 hr in monolayer cultures of mouse L-929 cells. Format: functional. Details: concentration or dose not given beside the values.

Chain of Adenosylhomocysteinase (Bos taurus) (Q3MHL4 whole entry, looked up): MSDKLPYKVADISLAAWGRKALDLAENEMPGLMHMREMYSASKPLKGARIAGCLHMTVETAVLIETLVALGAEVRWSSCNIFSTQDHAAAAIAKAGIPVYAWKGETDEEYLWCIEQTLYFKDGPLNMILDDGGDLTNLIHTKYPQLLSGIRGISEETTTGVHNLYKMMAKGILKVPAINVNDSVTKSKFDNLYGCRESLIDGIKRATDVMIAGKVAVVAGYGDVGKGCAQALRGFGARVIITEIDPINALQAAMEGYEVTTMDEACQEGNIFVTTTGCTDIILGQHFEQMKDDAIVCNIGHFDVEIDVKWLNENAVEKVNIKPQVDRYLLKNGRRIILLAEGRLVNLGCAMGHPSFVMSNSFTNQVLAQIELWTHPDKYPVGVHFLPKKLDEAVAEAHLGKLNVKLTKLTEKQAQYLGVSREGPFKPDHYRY

Turning to `Nc1nccc2c1ncn2C(CO)CCCO` (centres undefined), the Control with L929 [1] is reported as 91%; in the test with L929 [3], 140%. This compound also yielded an inhibition in test [2] of 50%. This compound returned an Inhibition in the test on L929 [4] of 27%.

As for `Nc1nccc2c1ncn2CCO`, the Control was 95% with L929 [1] and 113% in the test with L929 [3]. Moreover, in test [2], the inhibition was 27%. Further, the Inhibition in the test on L929 [4] worked out at 33%.

In the case of `Nc1nccc2c1ncn2CCCCO`, the values for the Control in the test with L929 [1] and in the test on L929 [3] were 102% and 110%, respectively. The compound also gave an inhibition in test [2] of 12%. In the test with L929 [4], this compound showed an Inhibition of 51%.

Turning to `Nc1nccc2c1ncn2CC(O)CO` (centres undefined), the values for the Control with L929 [1] and in the test with L929 [3] were 88% and 138%, respectively. In test [2], this compound had an inhibition of 95%. The compound also showed an Inhibition in the test with L929 [4] of 53%.

Turning to `Nc1nccc2c1ncn2[C@@H]1C[C@H](CO)[C@@H](O)[C@H]1O` [3-DEAZAARISTEROMYCIN A], the results for the Control in the test on L929 [1] and with L929 [3] were 86% and 246%, respectively. In the test on L929 [4], this compound yielded an Inhibition of 95%.

One may read the inhibition as the share of the control response that was lost under treatment. What is called Inhibition is the relative decrease from the control value, in per cent.
